Measured values: paper PMC2670241 (Journal of neurochemistry, 2009)

How the values were obtained:
MOR23-1 = MOR23-1 (Mus musculus, UniProt Q8VG01); type: cell-based; conditions: read-out: Response normalized to the response of the same oocyte to 100 μM nonanoic acid
MOR32-11 = MOR32-11 (Mus musculus, UniProt Q8VF06); type: cell-based; conditions: for activation / activation at 3 µM / activation at 10 µM / activation at 30 µM: read-out: Response normalized to the response of the same oocyte to 100 μM nonanoic acid
Sequence of MOR32-11 (Q8VF06 1-312): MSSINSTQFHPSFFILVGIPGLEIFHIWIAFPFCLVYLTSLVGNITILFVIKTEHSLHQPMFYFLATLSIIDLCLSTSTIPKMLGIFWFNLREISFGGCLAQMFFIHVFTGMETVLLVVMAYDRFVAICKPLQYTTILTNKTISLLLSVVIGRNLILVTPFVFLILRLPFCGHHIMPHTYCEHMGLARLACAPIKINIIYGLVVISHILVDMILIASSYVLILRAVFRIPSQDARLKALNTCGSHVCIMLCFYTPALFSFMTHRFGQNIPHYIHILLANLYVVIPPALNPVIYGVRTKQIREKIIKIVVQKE

[1] = tested on: oocytes expressing Gαolf and CFTR, but no receptor; assay: Control oocytes expressing Gαolf and CFTR, but no receptor; type: cell-based, Xenopus laevis; conditions: 100 μM, 15 sec application
Summary of the method: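 Xenopus oocytes were defolliculated with collagenase B for 2 h at room temperature and injected with human Gαolf (10 ng) and CFTR (1 ng) cRNA in 23 nl water, with no receptor. Under voltage clamp in ND96 (pH 7.5), test compounds from 1 M DMSO stocks, diluted in ND96, were applied for 15 sec. 1 mM IBMX served as receptor-independent CFTR activator. Read-out was current.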

MOR174-9 (mOR-EG) [2] = target: T1, MOR174-9 (mOR-EG) (Mus musculus, UniProt Q920P2); type: cell-based; conditions: each at 100 μM, 15 sec application
T1 sequence (Q920P2 1-313): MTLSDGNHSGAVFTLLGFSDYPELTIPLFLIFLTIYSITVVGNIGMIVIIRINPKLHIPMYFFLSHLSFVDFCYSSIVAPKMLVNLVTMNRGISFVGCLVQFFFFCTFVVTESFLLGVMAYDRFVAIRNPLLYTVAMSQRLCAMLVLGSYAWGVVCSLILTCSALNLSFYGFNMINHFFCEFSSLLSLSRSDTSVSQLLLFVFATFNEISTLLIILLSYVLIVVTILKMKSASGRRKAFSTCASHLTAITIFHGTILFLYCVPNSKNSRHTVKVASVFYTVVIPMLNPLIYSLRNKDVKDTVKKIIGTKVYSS

MOR40-4 (S83) = conditions: ref Malnic et al., 1999; cited from earlier work
MOR174-9 (mOR-EG) [3] = target: T1, MOR174-9 (mOR-EG); conditions: ref Abaffy et al., 2006; cited from earlier work

Structure (SMILES) | activation (MOR23-1) | activation (MOR32-11) | activation at 3 µM (MOR32-11) | activation at 10 µM (MOR32-11) | activation at 30 µM (MOR32-11) | also measured
CCCCCCCCO [Octanol] | 100 ± 6% | 0% |  |  |  | activation at 10 µM (MOR23-1): 23 ± 2%; activation at 30 µM (MOR23-1): 68 ± 13%
CCCCCCCCC=O [Nonanal] | 0% | 32 ± 6% | 0% | 0% | 0% | 
CCCCCCCCCC(=O)O [Decanoic acid] | 0% | 122 ± 8% | 0% | 13 ± 3% | 0% | 
CCOc1cc(C=O)ccc1O [ethyl vanillin] |  |  |  |  |  | Response of oocytes expressing Gαolf and CFTR, but no receptor [1]: do not respond; Response of MOR174-9 to odorant (MOR174-9 (mOR-EG) [2]): responds
CCCCCCCC(=O)O [Octanoic acid] | 178 ± 29% | 76 ± 6% | 0% | 27 ± 7% | 83 ± 14% | Response of MOR40-4 (S83) to odorant (previously shown) (MOR40-4 (S83)): respond; activation at 3 µM (MOR23-1): 70 ± 11%; activation at 10 µM (MOR23-1): 112 ± 17%; activation at 30 µM (MOR23-1): 158 ± 12%
O=C(O)CCCCCCCCCC(=O)O [Undecanedioic acid] | 0% | 0% |  |  |  | 
CCCCCCCCCCCO [Undecanol] | 0% | 6 ± 2% |  |  |  | 
CC(C)=CCC/C(C)=C/CO [geraniol] |  |  |  |  |  | Response of MOR174-9 to odorant (MOR174-9 (mOR-EG) [2]): does not respond
O=C(O)CCCCCCCCCCCBr [12-Bromo-dodecanoic acid] | 0% | 6 ± 2% |  |  |  | 
CCCCCCCCCCCC(=O)O [Dodecanoic acid] |  |  | 0% | 0% | 0% | 
CCCCCCCCCCC=O [Undecanal] | 0% | 16 ± 3% | 0% | 0% | 0% | 
C=CCc1ccc(O)c(OC)c1 [eugenol] |  |  |  |  |  | Response of oocytes expressing Gαolf and CFTR, but no receptor [1]: do not respond; Response of MOR174-9 to odorant (MOR174-9 (mOR-EG) [2]): responds
CCCCCCC(=O)O [Heptanoic acid] | 64 ± 10% | 35 ± 6% | 0% | 13 ± 5% | 40 ± 12% | activation at 3 µM (MOR23-1): 0%; activation at 10 µM (MOR23-1): 10 ± 3%; activation at 30 µM (MOR23-1): 17 ± 4%; Saturation of dose-response at MOR32-11 (MOR32-11; up to a concentration of 1 mM, data not shown): failed to saturate
CCCCO [butanol] |  |  |  |  |  | Response of MOR174-9 to odorant (MOR174-9 (mOR-EG) [2]): does not respond
O=C(O)CCCCCCCCCCBr [11-Bromo-undecanoic acid] | 0% | 27 ± 10% | 0% | 0% | 0% | 
COc1ccccc1O [guaiacol] |  |  |  |  |  | Response of MOR174-9 to odorant (MOR174-9 (mOR-EG) [2]): does not respond
CCCCCCCCCCCC=O [Dodecanal] | 0% | 25 ± 3% | 0% | 0% | 0% | 
C=C(C)[C@H]1CC=C(C)C(=O)C1 [(+) carvone] |  |  |  |  |  | Response of MOR174-9 to odorant (MOR174-9 (mOR-EG) [2]): does not respond
CCCCCCCCC(=O)O [Nonanoic acid] | 100% | 100% | 0% | 25 ± 4% | 61 ± 8% | Response of MOR40-4 (S83) to odorant (previously shown) (MOR40-4 (S83)): respond; activation at 3 µM (MOR23-1): 0%; activation at 10 µM (MOR23-1): 11 ± 4%; activation at 30 µM (MOR23-1): 48 ± 8%
CCCCCCCC=O [Octanal] | 198 ± 27% | 22 ± 6% | 0% | 0% | 0% | activation at 3 µM (MOR23-1): 35 ± 5%; activation at 10 µM (MOR23-1): 76 ± 13%; activation at 30 µM (MOR23-1): 107 ± 7%
CCCCCCCCCO [nonanol] |  |  |  |  |  | Response of MOR40-4 (S83) to odorant (previously shown) (MOR40-4 (S83)): respond
COc1cc(C=O)ccc1O [vanillin] |  |  |  |  |  | Response of oocytes expressing Gαolf and CFTR, but no receptor [1]: do not respond; Response of MOR174-9 to odorant (MOR174-9 (mOR-EG) [2]): responds
CCCCCCCCCCC(=O)O [Undecanoic acid] | 0% | 98 ± 22% | 0% | 0% | 26 ± 8% | 
O=C(O)CCCCCCCBr [8-Bromo-octanoic acid, 8-bromooctanoic acid] | 32 ± 6% | 0% |  |  |  | Response of MOR40-4 (S83) to odorant (previously shown) (MOR40-4 (S83)): respond; activation at 3 µM (MOR23-1): 0%; activation at 10 µM (MOR23-1): 0%; activation at 30 µM (MOR23-1): 43 ± 8%
O=C(O)CCCCCCCCCBr [10-Bromo-decanoic acid, 10-bromodecanoic acid] | 0% | 60 ± 4% | 0% | 0% | 0% | 
C=C(C)[C@@H]1CC=C(C)C(=O)C1 [(−) carvone] |  |  |  |  |  | Response of MOR174-9 to odorant (MOR174-9 (mOR-EG) [2]): does not respond
C/C=C/c1ccc(OC)c(OC)c1 [methylisoeugenol] |  |  |  |  |  | Antagonism of the response to eugenol of MOR174-9 expressed in oocytes (MOR174-9 (mOR-EG) [3]): can antagonize
O=C(O)CCCCCBr [6-Bromo-hexanoic acid, 6-bromohexanoic acid] | 61 ± 7% | 0% |  |  |  | activation at 3 µM (MOR23-1): 0%; activation at 10 µM (MOR23-1): 0%; activation at 30 µM (MOR23-1): 22 ± 6%
CCCCCCCCCC=O [Decanal] | 0% | 23 ± 5% | 0% | 0% | 0% | 
